The values that follow come from ChEMBL document CHEMBL3745596, “Chlorophenoxy aminoalkyl derivatives as histamine H(3)R ligands and antiseizure agents” (Bioorg Med Chem, 2016).

Each structure is given as a SMILES string. Calls of active or inactive are those of the source.

For data set [1], the system named is Mus musculus. The data set is described as follows: Neurotoxicity in CF1 albino mouse at 300 mg/kg, ip after 4 hrs by rotarod test. Type of data set: toxicity, organism-based. Particulars: in vivo. The procedure, abridged: (§1)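 Rotarod neurotoxicity in male albino CF-1 mice dosed ip with compound suspended in 0.5% methylcellulose. Animal placed on a 1 inch diameter knurled plastic rod rotating at 6 rpm. Neurotoxicity scored when the animal falls off three times within 1 min. Readout is number of animals toxic/number tested at the stated time after dosing. TD50 with 95% confidence interval from the quantitative study.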

Data set [2] has as its system Mus musculus. The data set is described as follows: Neurotoxicity in CF1 albino mouse assessed as vocalization at 30 mg/kg, ip after 0.5 hrs by rotarod test. Type of data set: toxicity, organism-based. The note with it: in vivo. The method in brief:
(§2)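 Rotarod neurotoxicity in male CF-1 mice dosed ip as 0.5% methylcellulose suspension: mouse placed on 1 inch knurled rod rotating at 6 rpm; toxicity when the animal falls off three times within 1 min, with other signs noted. Scored as toxic/tested at 0.5 h and 4 h.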

Data set [3] deals with Mus musculus. The data set is described as follows: Anticonvulsant activity in CF1 albino mouse assessed as protection against maximal electroshock-induced seizure at 30 mg/kg, ip after 4 hrs. Type of data set: functional, organism-based. The procedure, abridged: (§3)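 Male CF-1 mice dosed ip as suspension in 0.5% methylcellulose. Corneal electrodes deliver 60 Hz alternating current, 50 mA for […], after a drop of 0.5% tetracaine HCl in 0.9% NaCl per eye. Protection means abolition of hindlimb tonic extension; scored as protected/tested, or ED50 with 95% confidence interval.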
In general terms: The maximal electroshock test induces tonic seizures with an electrical stimulus.

Data set [4] deals with Mus musculus. The data set is described as follows: Anticonvulsant activity in CF1 albino mouse assessed as protection against maximal electroshock-induced seizure at 3 mg/kg, ip after 0.5 hrs. Type of data set: functional, organism-based. The procedure, abridged: as §3
For data set [5], the system named is Mus musculus. The data set is described as follows: Neurotoxicity in CF1 albino mouse at 100 mg/kg, ip after 4 hrs by rotarod test. In kind it is toxicity, organism-based. Particulars: in vivo. The method in brief:
as §1
(In general: In the rotarod test animals must keep their balance on a rotating rod.)

In data set [6] the test system is Mus musculus. The data set is described as follows: Neurotoxicity in CF1 albino mouse at 10 mg/kg, ip after 0.5 hrs by rotarod test. Type of data set: toxicity, organism-based. Particulars: in vivo. The method in brief: as §2
In data set [7] the test system is Mus musculus. The data set is described as follows: Anticonvulsant activity in CF1 albino mouse assessed as protection against maximal electroshock-induced seizure at 30 mg/kg, ip after 0.5 hrs. In kind it is functional, organism-based. The method in brief: as §3
Data set [8] deals with Mus musculus. The experiment in a line: Anticonvulsant activity in CF1 albino mouse assessed as protection against maximal electroshock-induced seizure at 10 mg/kg, ip after 0.5 hrs. Type of data set: functional, organism-based. The procedure, abridged: as §3
The test system of data set [9] is Mus musculus. The experiment in a line: Neurotoxicity in CF1 albino mouse at 30 mg/kg, ip after 4 hrs by rotarod test. The note with it: in vivo. Type of data set: toxicity, organism-based. The method in brief:
as §1

In data set [10] the test system is Mus musculus. The experiment in a line: Neurotoxicity in CF1 albino mouse assessed as death at 100 mg/kg, ip after 0.5 hrs by rotarod test. Type of data set: toxicity, organism-based. Particulars: in vivo. The method in brief:
(§4)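 Male albino CF-1 mice dosed ip with compound suspended in 0.5% methylcellulose, then placed on a 1-inch knurled plastic rod turning at 6 rpm. A fall three times within 1 min counted as neurotoxicity. Observations were made at 0.5 h and 4 h after dosing. Result given as animals showing toxicity per animals tested, with the kind of toxicity recorded.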

For data set [11], the target named is Histamine H3 receptor (Homo sapiens, UniProt Q9Y5N1). The experiment in a line: Displacement of [3H]-Nalpha-methylhistamine from human recombinant histamine H3 receptor expressed in HEK293 cells after 90 mins. In kind it is cell-based.
The test system of data set [12] is Mus musculus. The experiment in a line: Anticonvulsant activity in CF1 albino mouse assessed as protection against subcutaneous pentetrazole-induced seizure at 30 mg/kg, ip after 4 hrs. Type of data set: functional, organism-based. The method in brief:
(§5)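 Male CF-1 mice, ip in 0.5% methylcellulose; pentetrazole at CD97 (85 mg/kg) injected subcutaneously in a loose fold of neck skin. Observed 30 min; absence of even a threshold seizure (single clonic spasm lasting at least 5 s) counted as protection. Scored protected/tested, or ED50.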

Data set [13] relates to Mus musculus. The experiment in a line: Anticonvulsant activity in CF1 albino mouse assessed as protection against subcutaneous pentetrazole-induced seizure at 30 mg/kg, ip after 0.5 hrs. Type of data set: functional, organism-based. The procedure, abridged: as §5
For data set [14], the system named is Mus musculus. The experiment in a line: Neurotoxicity in CF1 albino mouse assessed as death at 300 mg/kg, ip after 0.5 hrs by rotarod test. In kind it is toxicity, organism-based. Particulars: in vivo. The procedure, abridged: as §4
Data set [15] has as its system Mus musculus. The data set is described as follows: Neurotoxicity in CF1 albino mouse at 3 mg/kg, ip after 0.5 hrs by rotarod test. Particulars: in vivo. In kind it is toxicity, organism-based. The method in brief: as §1
For data set [16], the system named is Mus musculus. The experiment in a line: Anticonvulsant activity in CF1 albino mouse assessed as protection against maximal electroshock-induced seizure at 100 mg/kg, ip after 0.5 hrs. In kind it is functional, organism-based. The procedure, abridged:
as §3

Data set [17] deals with Rattus norvegicus. The experiment in a line: Anticonvulsant activity in Sprague-Dawley rat assessed as protection against pilocarpine-induced convulsive status epilepticus at 65 mg/kg, ip. Type of data set: functional, organism-based. The method in brief: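 Male Sprague Dawley rats (150–180 g) dosed ip, pilocarpine 50 mg/kg ip given; compound dosed immediately at first behavioral Stage 3 seizure or 30 min later. Number protected from Racine Stage 3 or greater seizures recorded.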

Data set [18] concerns Mus musculus. The data set is described as follows: Anticonvulsant activity in CF1 albino mouse assessed as protection against maximal electroshock-induced seizure at 100 mg/kg, ip after 4 hrs. Type of data set: functional, organism-based. The method in brief:
as §3

For data set [19], the system named is Mus musculus. The experiment in a line: Neurotoxicity in CF1 albino mouse assessed as death at 300 mg/kg, ip after 4 hrs by rotarod test. Type of data set: toxicity, organism-based. The note with it: in vivo. The method in brief: as §4
Data set [20] relates to Mus musculus. The data set is described as follows: Anticonvulsant activity in CF1 albino mouse assessed as protection against subcutaneous pentetrazole-induced seizure at 100 mg/kg, ip after 0.5 hrs. Type of data set: functional, organism-based. The method in brief: as §5
The subject of data set [21] is Mus musculus. The data set is described as follows: Anticonvulsant activity in CF1 albino mouse assessed as protection against subcutaneous pentetrazole-induced seizure at 100 mg/kg, ip after 4 hrs. In kind it is functional, organism-based. The procedure, abridged: as §5
For data set [22], the system named is Mus musculus. The data set is described as follows: Neurotoxicity in CF1 albino mouse at 30 mg/kg, ip after 0.5 hrs by rotarod test. The note with it: in vivo. In kind it is toxicity, organism-based. The method in brief: as §1
Data set [23] can be described thus: Neuroprotective activity in hippocampal slice (unknown origin) assessed as protection against NMDA-induced cell death using propidium iodide staining. Type of data set: functional. Particulars: Hippocampus. The procedure, abridged:
(§6)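 Organotypic hippocampal slice cultures exposed to NMDA or kainic acid alone or with compound; propidium iodide in all wells; PI fluorescence intensity of slices, proportional to cell death, compared with excitotoxin-only slices; qualitative.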

Data set [24] relates to Mus musculus. The data set is described as follows: Anticonvulsant activity in CF1 albino mouse assessed as protection against 6 Hz-psychomotor-induced seizure at 30 mg/kg, ip after 0.25 to 4 hrs. Type of data set: functional, organism-based. The method in brief:
(§7)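 Male CF-1 mice, ip suspension in 0.5% methylcellulose. Corneal stimulation 0.2 ms monopolar rectangular pulses at 6 Hz, 32 mA for 3 s via constant-current device; mice without minimal clonic phase seizure counted protected. Groups of four; read at 0.25, 0.5, 1, 2, 4 h; result as protected/tested.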

The subject of data set [25] is Mus musculus. The data set is described as follows: Neurotoxicity in CF1 albino mouse at 30 mg/kg, ip after 0.25 to 4 hrs by rotarod test. In kind it is toxicity, organism-based. The note with it: in vivo. The procedure, abridged:
as §1

The test system of data set [26] is Mus musculus. The data set is described as follows: Anticonvulsant activity in CF1 albino mouse assessed as protection against 6 Hz-psychomotor-induced seizure at 60 mg/kg, ip after 4 hrs. In kind it is functional, organism-based. The method in brief:
as §7

For data set [27], the system named is Mus musculus. The data set is described as follows: Neurotoxicity in CF1 albino mouse at 60 mg/kg, ip after 1 to 4 hrs by rotarod test. Type of data set: toxicity, organism-based. The note with it: in vivo. The procedure, abridged:
as §1

A short description of data set [28]: Neuroprotective activity in hippocampal slice (unknown origin) assessed as protection against kainic acid-induced cell death using propidium iodide staining. In kind it is functional. Particulars: Hippocampus. The procedure, abridged:
as §6

Chain of Histamine H3 receptor (Q9Y5N1 whole entry): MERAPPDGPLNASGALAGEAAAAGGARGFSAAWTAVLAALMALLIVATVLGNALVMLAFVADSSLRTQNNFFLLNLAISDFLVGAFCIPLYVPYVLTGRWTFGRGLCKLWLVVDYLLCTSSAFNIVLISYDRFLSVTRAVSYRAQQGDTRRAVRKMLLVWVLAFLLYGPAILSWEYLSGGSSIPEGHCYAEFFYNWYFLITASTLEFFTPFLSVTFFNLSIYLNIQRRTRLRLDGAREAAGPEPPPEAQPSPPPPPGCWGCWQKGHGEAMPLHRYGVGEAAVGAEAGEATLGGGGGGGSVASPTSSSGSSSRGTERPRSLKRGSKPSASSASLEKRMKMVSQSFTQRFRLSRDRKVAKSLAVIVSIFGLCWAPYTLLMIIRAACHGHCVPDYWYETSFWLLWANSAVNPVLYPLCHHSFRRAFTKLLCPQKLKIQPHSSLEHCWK

Consider `CC1CCN(CCCCCOc2ccc(Cl)cc2)CC1.O=C(O)C(=O)O`, for which the Activity result was “Non-toxic” in data set [1]; “Toxic” in data set [2]; “Non-toxic” in [5]; “Non-toxic” in data set [6]; “Non-toxic” in [9]; “Toxic” in data set [10]. For the same compound, the Activity entry in data set [14] is reported as “Toxic”; in [15] it was “Non-toxic”. The result in data set [3] and in data set [7] was Active. Further, the result in data set [4], in [8], in [12] and in data set [13] was inactive. The Ki (as a rule, the equilibrium dissociation constant of an inhibitor or competing ligand from its target) in data set [11] was 0.8 µM.

As for `Clc1cccc(OCCCCCCCN2CCCCC2)c1.O=C(O)C(=O)O`, the outcome in [3], in [7], in [16], in [18], in data set [12] and in [13] was inactive. For the same compound, the result in data set [20] and in [21] was inactive. Further, the Activity result in data set [5] is “Non-toxic”; in data set [9], “Non-toxic”; in [19], “Non-toxic”; in [14], “Toxic”; in [22], “Non-toxic”. The Ki in [11] is 0.333 µM. Also, the result in [17] was Active.

In the case of `Clc1ccc(OCCCCCCN2CCCCC2)cc1.O=C(O)C(=O)O`, the Activity entry in data set [1] is “Non-toxic”; in [5] it was “Non-toxic”; in data set [25] it was “Non-toxic”; in data set [6] it was “Non-toxic”; in [9], “Non-toxic”; in data set [10] it was “Toxic”. The figures for the Activity entry in data set [27], in [14] and in [15] were “Non-toxic”, “Toxic” and “Non-toxic”, respectively. Besides, the outcome in data set [23], in data set [24], in [3], in [4], in [8] and in data set [12] was inactive. Moreover, the result in data set [26], in data set [13] and in data set [28] was inactive. The outcome in data set [7] and in data set [17] was Active. In data set [11], the Ki amounted to 0.265 µM.
